Hits are enriched below; roughly 1.9% of the tested compounds scored in any of these assays.
M5 PAM: positive allosteric modulators of human muscarinic M5 receptor; P08912; CHO-K1 hM5, Fluo-8 calcium, ACh EC20 PAM; 0% = ACh EC20, 100% = ACh EC100; activation, % at 3 µM; hit rate 0.3% among 360,000;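 active = activation above the run cutoff, the mean activation of all test compounds plus 3 SD, cut at about 18% in these data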
Target sequence (P08912 whole entry, looked up): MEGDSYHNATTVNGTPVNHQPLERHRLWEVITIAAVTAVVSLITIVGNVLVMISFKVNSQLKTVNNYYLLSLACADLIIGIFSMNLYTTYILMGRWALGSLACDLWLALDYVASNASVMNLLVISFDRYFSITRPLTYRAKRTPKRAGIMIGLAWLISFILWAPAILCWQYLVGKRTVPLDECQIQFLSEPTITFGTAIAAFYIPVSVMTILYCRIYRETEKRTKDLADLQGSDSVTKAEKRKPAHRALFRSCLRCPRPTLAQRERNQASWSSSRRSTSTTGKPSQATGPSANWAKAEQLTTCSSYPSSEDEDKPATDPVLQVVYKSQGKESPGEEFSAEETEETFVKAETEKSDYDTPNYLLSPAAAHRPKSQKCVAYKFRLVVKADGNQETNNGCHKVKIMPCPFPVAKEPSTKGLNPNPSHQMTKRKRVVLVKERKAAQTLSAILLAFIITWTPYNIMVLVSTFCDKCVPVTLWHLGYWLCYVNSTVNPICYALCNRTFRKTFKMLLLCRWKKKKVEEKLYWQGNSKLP
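Assay system – human M5 receptor in CHO-K1 cells · Read-out – % activation, ACh-normalized · Technique – Fluo-8 calcium fluorescence · Dosing – single-point, 3 µM nominal · Incubation – Fluo-8 loading 80 min at 37 °C plus 30 min room temperature · Repeats – singlicate, one well per test compound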
CHRM4 antagonist: blocks acetylcholine activation of human M4 receptor; CHO-hM4 cells, ACh EC80, Fluo-8 calcium fluorescence; inhibition, % at 3 µM; AID 624125; hit rate 0.73% among 360,000;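 active = inhibition above its plate's cutoff, the mean inhibition of sample wells plus 3 SD, cut at about 27% in these data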;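 also: 0% = acetylcholine EC80 with DMSO and 100% = DMSO without agonist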
CHRM4 agonist: CHRM4 agonism in calcium assay; CHO-K1 hM4/Gqi5, Fluo-8 calcium fluorescence; vehicle 0%, full acetylcholine response 100%; activation, % at 3 µM; hit rate 0.14% among 360,000; AID 624127; P08173;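 active = activation above the run mean over all test wells plus 3 SD, cut at about 32% in these data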;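 also: peak over basal fluorescence ratio per well then scaled between controls; 0% = DMSO wells and 100% = acetylcholine at EC100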
M5 ag: agonists of human muscarinic M5 receptor (CHRM5) | CHO-K1 hM5 cells, Fluo-8 calcium fluorescence; 0% DMSO wells, 100% maximal acetylcholine response | hit rate 0.19% among 360,000 | activation, % at 3 µM | P08912 | AID 624037;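 active = activation above the run's mean over test compounds plus 3 SD, cut at about 23% in these data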;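 also: signal is peak over basal fluorescence ratio across the kinetic read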
M5 antag: antagonists of human muscarinic M5 receptor (CHRM5); CHO-hM5 cells, Fluo-8 calcium fluorescence, ACh EC80; inhibition, % at 3 µM; hit rate 0.59% among 360,000;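 active = inhibition above a per-plate cutoff, the mean of that plate's test compounds plus 3 SD, cut at about 27% in these data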;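 also: 0% = acetylcholine EC80 with DMSO and 100% = DMSO without agonist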
M4 PAM: CHRM4 positive allosteric modulation; activation, % at 3 µM; CHO-K1 hM4/Gqi5, Fluo-8 calcium fluorescence, ACh EC20; 0% = ACh EC20, 100% = maximal ACh; AID 624126; hit rate 0.4% among 360,000; P08173;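 active = activation above its plate's cutoff, the mean activation of sample wells plus 3 SD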
Active calls of the source: *.

SMILES	M5 PAM	CHRM4 antagonist	CHRM4 agonist	M5 ag	M5 antag	M4 PAM
CC(NC(=O)CCN1C(=O)c2ccccc2C1=O)c1ccccc1 (stereo unspecified)	1.1	-16.1	0.1	0.4	6.3	1.5
CCn1c(NCc2ccc(N(C)C)cc2)nc2ccccc21	18.2*	-2.8	1.9	-7.3	-3.4	8.2
COc1ccc(CNC(=O)CCNC(=O)C2CCN(S(=O)(=O)c3ccc(OC)cc3)CC2)cc1	-6.8	-14.7	0.1	-1.0	-0.6	19.5*
CCCCCCC[N+](CC)(CC)CCCCc1ccc(Cl)cc1	-18.0	38.5*	0.3	-2.0	21.8	-13.8
CC(C)(C)c1ccc(OCCC(=O)OCC(=O)N2c3ccccc3NC(=O)C2(C)C)cc1	-35.1	58.7*	24.2	3.4	36.1*	-13.0
CC(=O)c1ccc2c(c1)N(C)c1ccccc1S2	7.2	8.0	-1.2	-2.8	2.0	5.4
OC[C@H]1O[C@@H](n2cnc3c(NCc4ccco4)ncnc32)[C@H](O)[C@@H]1O	-17.0	6.5	0.3	45.0*	6.3	-3.6
O=C(c1ccccc1Nc1ccc(SC(F)F)cc1)N1CCCCC1	6.4	20.3	0.3	-3.6	0.8	36.5*
N#CCCn1cc(/C=N/O)c(-c2cccc([N+](=O)[O-])c2)n1	-15.4	8.2	0.8	-10.5	46.8*	3.7
COc1cccc(N2CCN(C(=O)c3ccccc3SCC(=O)NCc3ccco3)CC2)c1	-1.2	-17.9	13.1	4.2	-2.7	-0.9
O=C(c1ccco1)N1CCN(C(=O)c2ccc(Br)o2)CC1	-0.7	-6.8	2.4	0.4	-0.1	11.3
CCCS(=O)(=O)N1CCCC(C(=O)Oc2ccc(OC)cc2)C1 (stereo unspecified)	2.5	11.2	0.7	2.6	-7.5	-3.0
CC1(C(=O)Nc2cccc(OC(F)(F)F)c2)Cc2c(-c3ccc(C(N)=O)cc3)ccnc2O1 (stereo unspecified)	1.6	-8.8	2.4	3.6	2.7	-0.2
CCCCn1c(N)c(N(CCC(C)C)C(=O)c2ccc3c(c2)OCCO3)c(=O)[nH]c1=O	1.6	2.2	0.7	-0.8	2.6	-2.4
O=C(O)COc1ccc(/C=C2\SC(=Nc3ccccc3)N(c3ccccc3)C2=O)cc1	-5.0	30.3*	-1.0	-1.0	4.4	-7.9
COc1ccc(S(=O)(=O)N2CCC(C(=O)N[C@@H](C)C(=O)NC3CCCC3)CC2)cc1	32.1*	-0.1	0.5	1.6	19.0	2.4
CCNc1ccc(Br)cc(C(=O)/C=C/c2c(Cl)cccc2Cl)c1=O	4.0	38.2*	3.2	0.9	9.8	-1.9
CCOC1=C2[C@H](c3ccccc3)N(S(=O)(=O)c3ccc(C)cc3)C(C(C)(C)C)[C@H]2n2c(=O)n(-c3ccccc3)c(=O)n2C1 (stereo partly specified)	-3.5	-7.7	0.3	1.2	2.2	2.5
CCn1c(SCC(=O)Nc2nccs2)nnc1C1CC1	4.3	-2.1	0.4	-1.7	-3.2	25.1*
CSc1nc(-c2ccc(Cl)cc2)c(C#N)c(=O)n1C	4.4	-10.0	1.8	2.9	-3.1	20.1*
CC[C@@H](C)[C@@H]1CN([C@@H](C)CN2CCC[C@H]2CN2C(N)=NC[C@H]2CC(C)C)C(=N)N1CCCC1CCCC1	-3.6	8.4	0.0	-3.1	-8.3	-12.5
COc1ccc(NC(=O)C(=O)NCCCO)cc1Cl	-4.4	-4.7	4.9	0.7	4.4	5.2
CCN1C(=NCc2ccco2)N[C@@H](c2cccc(C(F)(F)F)c2)C(C(=O)OC)=C1C	-6.3	27.1*	3.3	-3.0	20.0	2.3
O=c1[nH]c(Cc2cccc(C(F)(F)F)c2)nc2ccccc12	-5.6	-1.6	0.4	-4.6	6.8	-1.1
CC(=O)N(C)c1ccc(NC(=O)Nc2ccc(Cl)cc2)cc1	-29.3	26.3	26.9	7.3	28.9*	-14.3
O=C(CCC(F)(F)F)N1CCCC(N2CCN(c3cccc(Cl)c3)CC2)C1 (stereo unspecified)	-0.6	7.8	1.5	-15.4	6.7	-0.1
